Rev-erbA mod: modulators of Rev-erb alpha DNA binding, primary screen, biochemical, FITC-DNA, fluorescence polarization, uHTS; Rev-erbα–FITC-DNA binding, 90 min; activity, % at 10 µM; hit rate 0.79% among 370,000; AID 1259318, 2017;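 active = activity above about 14%, limit read from the data; passing the limit was not always enough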;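 also: 0% = DMSO wells with 35 nM protein and 100% = DMSO wells with 750 nM protein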
rCAG binder-1: binders of r(CAG) RNA repeats, primary screen, biochemical, fluorescence | hit rate 1.3% among 370,000 | r(CAG) RNA repeat, TO-PRO-1 dye displacement fluorescence | inhibition, % at 3 µM;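 active = inhibition above the plate cutoff, the mean of all test compounds on that plate plus 3 SD, cut at about 35% in these data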;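 also: 0% = DMSO alone and 100% = 100 µM mitoxantrone as full dye displacement; higher means more dye released from RNA so lower well fluorescence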
PG9 Ab binder: binders of HIV-1 gp120 antibody PG9, primary screen, biochemical, TR-FRET; HIV-1 gp120 / PG9 antibody interaction; TR-FRET gp120-PG9 antibody binding; inhibition, % at 6.7 µM; hit rate 0.43% among 360,000; in the data active = inhibition above about 8.5%
NR2E3 ag-1: NR2E3 agonists in two-hybrid cells, primary screen, cell-based, luminescence, CHO-S, Gal4-NCOR/VP16-NR2E3; inhibition of corepressor binding, % at 3.98 µM; luciferase; hit rate 0.35% among 360,000; Photoreceptor-specific nuclear receptor (Homo sapiens), Q9Y5X4; AID 602229, 2012;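 active = inhibition above the mean of all tested compounds plus 3 SD, cut at about 70% in these data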;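 also: 0% = DMSO with NR2E3 transfected cells and 100% = cells lacking NR2E3 construct; higher means lower luciferase signal from less NR2E3 corepressor binding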
Target sequence (Q9Y5X4 whole entry, looked up, the tested form may be a part): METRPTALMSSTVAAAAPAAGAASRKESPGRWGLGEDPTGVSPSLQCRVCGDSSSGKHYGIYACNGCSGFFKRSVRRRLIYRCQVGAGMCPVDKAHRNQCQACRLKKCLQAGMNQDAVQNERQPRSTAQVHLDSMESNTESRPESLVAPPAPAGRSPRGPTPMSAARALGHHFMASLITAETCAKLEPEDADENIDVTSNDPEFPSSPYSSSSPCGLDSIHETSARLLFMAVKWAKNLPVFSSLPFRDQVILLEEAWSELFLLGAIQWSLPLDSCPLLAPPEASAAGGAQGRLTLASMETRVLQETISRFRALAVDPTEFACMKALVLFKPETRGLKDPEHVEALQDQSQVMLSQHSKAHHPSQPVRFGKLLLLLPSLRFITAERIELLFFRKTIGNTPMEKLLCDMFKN
NR2E3 ag-2: inhibitors of NR2E3-RetCOR corepressor binding, primary screen, NR2E3 agonist project, biochemical, TR-FRET, GST-NR2E3, biotin-RetCOR. Photoreceptor-specific nuclear receptor (Homo sapiens), Q9Y5X4. 1536-well. inhibition of corepressor binding, % at 4.78 µM. hit rate 0.12% among 320,000. AID 2300, 2010;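 active = percent inhibition above the cutoff of mean plus 3 SD of all tested compounds, set per screening campaign, cut at about 20% in these data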;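 also: 0% = DMSO wells and 100% = biotin wells as full block of FRET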
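Material: NR2E3–RetCOR corepressor complex | Quantity: 1.35 nM GST-tagged NR2E3 final | Schedule: 5 h at 4 °C | Replication: Singlicate compound wells | Reagent: RetCOR corepressor, biotinylated, 7 nM | Controls: Biotin wells as high control, 0.6% DMSO wells as low control | Signal: TR-FRET, Eu(K)-anti-GST donor, streptavidin-D2 acceptor, ex 340, em 617/671 nm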
rCAG binder conf: small molecules binding CAG repeat RNA – biochemical, fluorescence, confirmation; r(CAG) RNA repeat, TO-PRO-1 dye displacement fluorescence; shares compounds with rCAG binder-1; inhibition, % at 3 µM; hit rate 70% among 4,300;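 active = inhibition above a per-plate cutoff, the mean inhibition of sample wells plus 3 SD, cut at about 35% in these data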;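 also: loss of TO-PRO-1 fluorescence as compound displaces dye from 1x1 AA loop RNA; 0% = DMSO only wells and 100% = 100 µM mitoxantrone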
DNA CAG counter: displacement of TO-PRO-1 from CAG DNA duplex, counter-screen for rCAG RNA repeat binder project, biochemical, fluorescence, TO-PRO-1 dye, d(CAG) DNA oligo; shares compounds with rCAG binder-1; d(CAG) DNA oligo TO-PRO-1 dye displacement; inhibition, % at 3 µM; hit rate 94% among 4,300;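 active = inhibition above its plate's cutoff, the mean test-well inhibition plus 3 SD, cut at about 4.8% in these data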;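 also: 0% = DNA dye mix with DMSO and 100% = 100 µM mitoxantrone; hits displace the dye from DNA and so lower well fluorescence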
DNA CAG DR: inhibitors of DNA CAG/GTC TO-PRO-1 complex, dose response, counter-screen for rCAG RNA repeat binder project, biochemical, fluorescence, TO-PRO-1 dye; shares compounds with rCAG binder-1; DNA CAG/GTC duplex TO-PRO-1 dye displacement fluorescence; IC50, µM; hit rate 20% among 250; AID 686960, 2013; in the data active = IC50 below about 10 µM
dCAG DNA bind: TO-PRO-1 dye complex inhibitors on d(CAG) DNA, dose response, counter-screen, biochemical, fluorescence, late stage. shares compounds with rCAG binder-1. hit rate 80% among 30. AID 720649, 2013. d(CAG) DNA duplex TO-PRO-1 dye displacement. IC50, µM
rCAG binder-2: molecules binding r(CAG) RNA repeats, late stage dose response, late-stage follow-up, biochemical, fluorescence, dose response, powder samples; shares compounds with rCAG binder-1; r(CAG) RNA TO-PRO-1 dye displacement; IC50, µM; hit rate 100% among 30; AID 720651, 2013
Starred values were filed as active, the others as inactive; i = inactive; / = no result shown. Most compounds without a hit are left out; they make up all but 2.6% or so of the library. Unless noted, no rule for the calls is given here.

SMILES	Rev-erbA mod	rCAG binder-1	PG9 Ab binder	NR2E3 ag-1	NR2E3 ag-2	rCAG binder conf	DNA CAG counter	others
O=C1N/C(=N\S(=O)(=O)c2ccccc2)S/C1=C\c1cc([N+](=O)[O-])ccc1O	6	67*	1	-6	-1	52*	12*	DNA CAG DR=>30
COc1ccc(C(=O)Nc2cccc(C(=O)Nc3cc(C)ccn3)c2)cc1	-2	-1	-1	-40	/	/	/
CCOC(=O)[C@]12CCC=C1N(Cc1ccc3c(c1)OCO3)C(=O)[C@H](CC(=O)N1CCOCC1)C2	0	3	1	-38	/	/	/
CCOCCCn1c(SCC(=O)NC2CCCCC2)nc2ccccc2c1=O	-1	1	-1	1	/	/	/
CCOC(=O)Cn1c(=NC(=O)CN2C(=O)CCC2=O)sc2cc(S(N)(=O)=O)ccc21	-1	2	0	19	2	/	/
CCc1ccc(OCC(=O)Nc2nnc(-c3ccco3)s2)cc1	-2	52*	3	-10	-1	3	0
CC1CCCC(NC(=O)NC(=O)COC(=O)c2ccc(O)cc2O)C1C (stereo not given)	11	9	-1	23	0	/	/
CS(=O)(=O)c1ccc2c(c1)sc1nc(=O)c(/C=C3/C=CC(=O)C(O)=C3)c(N)n12	-22	39*	-2	-32	2	48*	18*
CC12CCC(=O)N1C(C(=O)NNC(=O)c1ccc(Br)cc1)CS2 (stereo not given)	4	-1	0	3	1	/	/
CCc1c(C)nc2ncnn2c1Nc1ccc(C)cc1	6	-6	-1	-3	3	/	/
COC(=O)c1scc(S(=O)(=O)C(C)C)c1N/N=C(\C#N)C(=O)c1ccc(Cl)cc1	12	51*	1	9	1	61*	23*
CCOC(=O)Cc1cc(=O)n(-c2nc3ccccc3s2)[nH]1	3	73*	-2	-2	1	34	12*
CCCCc1c(-c2ccccc2OC)ncn1Cc1ccc(F)c(F)c1	6	1	-1	/	/	/	/
CCN(c1ccc(OC)cc1)S(=O)(=O)c1nnc(NC(=O)COc2ccc(F)cc2)s1	0	56*	-1	-12	0	57*	21*	DNA CAG DR=>30;dCAG DNA bind=5.5*;rCAG binder-2=1.8*
CCn1c(=O)c(C(=O)Nc2ccccc2)c(O)c2ccccc21	8	1	-2	12	-1	/	/
Cc1cccc(NC(=O)CNC(=O)[C@@H](Cc2ccccc2)NC(=O)[C@H]2O[C@@H](n3ccc(N)nc3=O)[C@H](O)[C@@H]2O)c1C	-5	0	1	/	/	/	/
CC(C)Cc1nn2c(N)c(/C=C3\C=Nc4ccccc43)c(=O)nc2s1	1	38*	-3	-20	-6	62*	21*
COc1ccc(Cl)cc1NC(=O)C(C)OC(=O)c1ccc(NS(=O)(=O)c2ccc3[nH]c(=O)[nH]c3c2)cc1 (stereo not given)	10	39*	1	-22	5	49*	17*
Cc1ccc2nc(-c3ccccc3O)c(Nc3ccc4c(c3)OCCO4)n2c1	-4	4	-1	-4	-2	/	/
O=C(Nc1sc2c(c1C(=O)O)CCC2)c1cccc(Cl)c1	-4	74*	2	-85	1	53*	15*
O=C(Nc1ccccc1)c1c(F)c(F)c(F)c(F)c1F	2	1	-2	-1	-5	/	/
O=C(/C(=N/N=C/c1ccc(O)c(O)c1)c1ccccc1)c1ccccc1	2	37*	-1	-3	3	51*	27*
CCCCNC(=O)c1onc(CSc2ccc(C(C)C)cc2)c1C(=O)O	-4	51*	-2	31	0	48*	11*
CC1CCN(S(=O)(=O)c2nnc(NC(=O)c3ccccc3Br)s2)CC1	3	37*	1	14	10	28	6.5*
O=C(Nc1cc(C(F)(F)F)ccc1-n1cncn1)c1ccc(F)cc1Cl	3	0	-1	-17	1	/	/
SMILES	Rev-erbA mod	rCAG binder-1	PG9 Ab binder	NR2E3 ag-1	NR2E3 ag-2	rCAG binder conf	DNA CAG counter	others
COc1ccccc1/C=C/C=C1N=C(/C=C/c2ccc(Cl)cc2)OC/1=O	2	54*	0	-14	2	37*	10*
O=C(CCN1C(=O)S/C(=C/c2ccc(F)cc2)C1=O)Nc1ccc(O)c(C(=O)O)c1	-2	51*	-1	-25	-4	36*	9.1*
COc1cc(C=C2C(=O)C=CC2=O)ccc1O	-10	73*	-1	34	/	10	5.4*
O=C(CSc1ccc2ccccc2n1)NCCCN1CCCC1=O	-5	2	1	-7	/	/	/
COC(=O)c1ccc(C)c(NC(=O)CCn2[nH]c(=O)ccc2=O)c1	4	4	-1	8	/	/	/
O=C(Nn1c(O)c(C=C2N=c3ccccc3=N2)sc1=S)c1ccc(Cl)cc1	7	13	1	-16	0	/	/
Cc1noc(NS(=O)(=O)c2ccc(N/C=C\C(=O)c3ccc(F)cc3)cc2)c1C	-2	36*	-1	-40	3	43*	7.9*
CNc1ncnc2c1ncn2[C@H]1CN(Cc2ccco2)C[C@@H](CO)O1	1	3	-1	-23	/	/	/
CN(Cc1cnn(Cc2ccccc2)c1)C(=O)c1cccc(S(=O)(=O)N2CCOCC2)c1	1	-1	-2	-30	-2	/	/
CC(C)(C)c1ccc(CC(=O)N2CCC2(C)C(=O)NS(=O)(=O)c2ccc(Cl)s2)cc1 (stereo not given)	-3	62*	1	14	/	61*	24*
C[C@H](O)[C@@H]1CN2CCc3ccc(-c4ccc5c(c4)OCO5)cc3[C@@H]2C[C@@H]1N(C)Cc1cc(Cl)cc(Cl)c1	1	3	0	/	/	/	/
